Measured values: ChEMBL document CHEMBL1156640, “Cyclopeptides with anti-inflammatory activity from seeds of Annona montana” (J Nat Prod, 2008)
Activity calls are given as the source filed them. The calls are words filed in the database; no cut-off is given here. Peptide text beside a SMILES is read from it.

Experiments:
J774.A1 [1] = experiment: Antiinflammatory activity in mouse J774A.1 cells assessed as decrease in pam3Cys-stimulated IL6 production at 3 ug/ml
J774.A1 [2] = experiment: Antiinflammatory activity in mouse J774A.1 cells assessed as decrease in LPS-stimulated IL6 production at 3 ug/ml; format: functional, cell-based
Method in brief: (§1)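 J774A.1 murine macrophages at 1 × 10⁶/mL in RPMI 1640 with 10% heat-inactivated FBS and 2 mM L-glutamine, 37 °C, 5% CO₂. Cells preincubated with cyclopeptide at 37 °C for 30 min, then stimulated with LPS (0.1 µg/mL) for a further 6 h. TNF-α and IL-6 in culture medium measured by ELISA. DMSO-treated cells served as controls.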

J774.A1 [3] = experiment: Antiinflammatory activity in mouse J774A.1 cells assessed as decrease in LPS-stimulated IL6 production at 3 ug/ml
J774.A1 [4] = experiment: Antiinflammatory activity in mouse J774A.1 cells assessed as decrease in LPS-stimulated TNFalpha production at 3 ug/ml; format: functional, cell-based
Method in brief: as §1

J774.A1 [5] = experiment: Antiinflammatory activity in mouse J774A.1 cells assessed as decrease in LPS-stimulated TNFalpha production at 1 ug/ml; format: functional, cell-based
Method in brief: as §1

J774.A1 [6] = experiment: Antiinflammatory activity in mouse J774A.1 cells assessed as decrease in LPS-stimulated TNFalpha production at 30 ug/ml; format: functional; parameters: scale not given: the % may be the effect or the level left
Method in brief: as §1

J774.A1 [7] = experiment: Antiinflammatory activity in mouse J774A.1 cells assessed as decrease in LPS-stimulated IL6 production at 30 ug/ml; format: functional; parameters: scale not given: the % may be the effect or the level left
Method in brief: as §1

J774.A1 [8] = experiment: Antiinflammatory activity in mouse J774A.1 cells assessed as decrease in pam3Cys-stimulated TNFalpha production at 3 ug/ml; format: functional
Method in brief: (§2)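 J774A.1 murine macrophages at 1 × 10⁶/mL in RPMI 1640 with 10% heat-inactivated FBS and 2 mM L-glutamine, 37 °C, 5% CO₂. Cells pretreated with cyclopeptide for 30 min, then stimulated with the TLR2 ligand Pam3Cys for an additional 6 h. TNF-α or IL-6 in culture medium determined by ELISA.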

J774.A1 [9] = experiment: Antiinflammatory activity in mouse J774A.1 cells assessed as decrease in pam3Cys-stimulated TNFalpha production at 1 ug/ml; format: functional, cell-based
Method in brief: as §2

J774.A1 [10] = experiment: Antiinflammatory activity in mouse J774A.1 cells assessed as decrease in pam3Cys-stimulated IL6 production at 3 ug/ml; format: functional, cell-based
Method in brief: as §2

J774.A1 [11] = experiment: Antiinflammatory activity in mouse J774A.1 cells assessed as decrease in pam3Cys-stimulated IL6 production at 3 to 50 ug/ml; format: functional, cell-based
Method in brief: as §2

J774.A1 [12] = experiment: Antiinflammatory activity in mouse J774A.1 cells assessed as decrease in LPS-stimulated IL6 production at 3 to 50 ug/ml; format: functional, cell-based
Method in brief: as §1

J774.A1 [13] = experiment: Antiinflammatory activity in mouse J774A.1 cells assessed as decrease in LPS-stimulated TNFalpha production at 3 to 50 ug/ml; format: functional, cell-based
Method in brief: as §1

J774.A1 [14] = experiment: Antiinflammatory activity in mouse J774A.1 cells assessed as decrease in pam3Cys-stimulated TNFalpha production at 30 ug/ml; format: functional
Method in brief: as §2

J774.A1 [15] = experiment: Antiinflammatory activity in mouse J774A.1 cells assessed as decrease in pam3Cys-stimulated TNFalpha production at 10 ug/ml; format: functional
Method in brief: as §2

J774.A1 [16] = experiment: Antiinflammatory activity in mouse J774A.1 cells assessed as decrease in pam3Cys-stimulated TNFalpha production at 5 ug/ml; format: functional
Method in brief: as §2

J774.A1 [17] = experiment: Antiinflammatory activity in mouse J774A.1 cells assessed as decrease in pam3Cys-stimulated IL6 production; format: functional, cell-based
Method in brief: as §2

J774.A1 [18] = experiment: Antiinflammatory activity in mouse J774A.1 cells assessed as decrease in pam3Cys-stimulated TNFalpha production at 50 ug/ml; format: functional
Method in brief: as §2

Hep 3B2 = experiment: Cytotoxicity against human Hep3B cells; format: functional, cell-based
HepG2 = experiment: Cytotoxicity against human HepG2 cells; format: functional, cell-based
Ca9-22 = experiment: Cytotoxicity against human Ca9-22 cells; format: functional, cell-based
MCF7 = experiment: Cytotoxicity against human MCF7 cells; format: functional, cell-based
A549 = experiment: Cytotoxicity against human A549 cells; format: functional, cell-based
MDA-MB-231 = experiment: Cytotoxicity against human MDA-MB-231 cells; format: functional, cell-based
KB = experiment: Cytotoxicity against human KB cells; format: functional, cell-based

For CC(C)C[C@@H]1NC(=O)CNC(=O)[C@@H]2CCCN2C(=O)[C@H]([C@@H](C)O)NC(=O)[C@H](Cc2c[nH]c3ccccc23)NC(=O)[C@H](C)NC(=O)[C@H](CC(N)=O)NC1=O [CYCLOMONTANIN A] (cyclo(AWTPGLN)), the Activity (J774.A1 [1]) was “Active”, the Activity (J774.A1 [2]) was “Active” and the Activity (J774.A1 [3]) was “Active”. For the same compound, the Activity (J774.A1 [4]) was “Active”, the Activity (J774.A1 [5]) was “Active” and the Activity (J774.A1 [6]) was 50%. The Activity (J774.A1 [7]) was 50%, the Activity (J774.A1 [8]; 1 ug/ml, in the assay text read “at 1 ug/ml” for “at 3 ug/ml”) was “Active” and the Activity (J774.A1 [9]) was “Active”. For the same compound, the Activity (J774.A1 [10]) was “Active”.
CC(C)[C@@H]1NC(=O)[C@H](Cc2c[nH]cn2)NC(=O)[C@H](CC(N)=O)NC(=O)[C@H](Cc2ccccc2)NC(=O)[C@H]([C@@H](C)O)NC(=O)[C@@H]2CCCN2C(=O)[C@@H]2CCCN2C(=O)[C@H](Cc2ccccc2)NC(=O)[C@H](CC(N)=O)NC1=O [CYCLOMONTANIN C] (cyclo(FNHVNFPPT)) was tested, and the Activity (J774.A1 [11]) was “Active”, the Activity (J774.A1 [12]) was “Active” and the Activity (J774.A1 [6]) was 50%. For the same compound, the Activity (J774.A1 [7]) was 50% and the Activity (J774.A1 [13]) was “Active”.
CC(C)C[C@@H]1NC(=O)CNC(=O)[C@@H]2CCCN2C(=O)[C@H](CC(N)=O)NC(=O)[C@H](C)NC(=O)[C@H](Cc2ccc(O)cc2)NC(=O)[C@@H]2CCCN2C1=O [CYCLOMONTANIN D] (cyclo(ANPGLPY)) gave an inhibition at 30 µg/mL (J774.A1 [14]) of 85%, an inhibition at 10 µg/mL (J774.A1 [15]) of 60% and an inhibition at 5 µg/mL (J774.A1 [16]) of 50%. The Activity (J774.A1 [6]) was 50%, the Activity (J774.A1 [17]) was “Dose-dependent effect” and the Activity (J774.A1 [7]) was 50%. It also gave an inhibition at 3 µg/mL (J774.A1 [8]) of 20% and an inhibition at 50 µg/mL (J774.A1 [18]) of 90%.
CC(C)[C@@H]1NC(=O)[C@H](Cc2ccccc2)NC(=O)CNC(=O)[C@@H]2CCCN2C(=O)[C@H](C)NC(=O)[C@H](CO)NC1=O [ANNUMURICATIN C] (cyclo(APGFVS)) was tested, and the Activity (Hep 3B2) was “inactive”, the Activity (HepG2) was “inactive” and the Activity (Ca9-22) was “inactive”. For the same compound, the Activity (J774.A1 [6]) was 50%, the Activity (J774.A1 [7]) was 50% and the Activity (MCF7) was “inactive”. The Activity (A549) was “inactive”, the Activity (MDA-MB-231) was “inactive” and the IC50 (KB) was 1000 nM.
